# Experimental data published in ChEMBL document CHEMBL5724801, “EUbOPEN Chemogenomics Library - Multiplex” (2024).
# “And” between values parts separate entries of the source, which are not always exact repeats. Identical values can stand only once.
# System: U2OS
# Experiment: Multiplex assay against U2OS
# Assay type: toxicity, cell-based
# Conditions: human
# Procedure, shortened: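 Cells were classed with CellPathfinder machine-learning gating, first as Hoechst high-intensity objects or normal cells, then (normal cells) as healthy, pyknosed or fragmented nuclei, and finally (pyknosed cells) as mitotic or apoptotic. Staining of live cells at seeding used Hoechst33342, BioTracker Green Microtubule Cytoskeleton Dye, MitoTracker Red and Annexin V Alexa Fluor 680, with imaging on a CQ1 microscope at 37°C and 5% CO2 after compound addition. Tubulin, mitochondrial-mass and membrane-permeability phenotypes are per cents of healthy-nucleus cells.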
# [1] = 12 h, 1 µM, compound concentration 1 uM
# [2] = 12 h, 10 µM, compound concentration 10 uM
# [3] = 24 h, 1 µM, compound concentration 1 uM
# [4] = 24 h, 10 µM, compound concentration 10 uM
# [5] = 48 h, 1 µM, compound concentration 1 uM
# [6] = 48 h, 10 µM, compound concentration 10 uM
smiles,measurement,setting,value
Cc1ccc(/C(=C\CN2CCCC2)c2ccccn2)cc1 [TRIPROLIDINE],Population Apoptotic (%),[1],85%
same,Population Fragmented Nuclei (%),[1],29% and 18%
same,Population Healthy Nuclei (%),[1],61% and 70%
same,Population Hoechst High Intensity Objects (%),[1],2% and 3%
same,Population Membrane Permeable-Phenotype (%),[1],4% and 6%
same,Population Mitochondria Different-Phenotype (%),[1],2% and 1%
same,Population Mitotic Cells (%),[1],15% and 14%
same,Population Normal (%),[1],97% and 96%
same,Population Pyknosed Nuclei (%),[1],8% and 11%
same,Population Tubulin-Different-Phenotype (%),[1],1% and 5%
same,Total Cell Count,[1],244 and 126
same,Population Apoptotic (%),[2],87% and 75%
same,Population Fragmented Nuclei (%),[2],25% and 15%
same,Population Healthy Nuclei (%),[2],64% and 77%
same,Population Hoechst High Intensity Objects (%),[2],3% and 0%
same,Population Membrane Permeable-Phenotype (%),[2],29% and 14%
same,Population Mitochondria Different-Phenotype (%),[2],23% and 18%
same,Population Mitotic Cells (%),[2],12% and 25%
same,Population Normal (%),[2],96% and 99%
same,Population Pyknosed Nuclei (%),[2],9% and 7%
same,Population Tubulin-Different-Phenotype (%),[2],24% and 15%
same,Total Cell Count,[2],264 and 114
same,Population Apoptotic (%),[3],89% and 81%
same,Population Fragmented Nuclei (%),[3],23% and 20%
same,Population Healthy Nuclei (%),[3],66% and 68%
same,Population Hoechst High Intensity Objects (%),[3],1% and 4%
same,Population Membrane Permeable-Phenotype (%),[3],4% and 9%
same,Population Mitochondria Different-Phenotype (%),[3],3% and 6%
same,Population Mitotic Cells (%),[3],10% and 18%
same,Population Normal (%),[3],98% and 96%
same,Population Pyknosed Nuclei (%),[3],9% and 11%
same,Population Tubulin-Different-Phenotype (%),[3],2% and 5%
same,Total Cell Count,[3],297 and 150
same,Population Apoptotic (%),[4],75% and 78%
same,Population Fragmented Nuclei (%),[4],27% and 19%
same,Population Healthy Nuclei (%),[4],62% and 70%
same,Population Hoechst High Intensity Objects (%),[4],2% and 1%
same,Population Membrane Permeable-Phenotype (%),[4],12% and 11%
same,Population Mitochondria Different-Phenotype (%),[4],15% and 13%
same,Population Mitotic Cells (%),[4],24% and 21%
same,Population Normal (%),[4],97% and 98%
same,Population Pyknosed Nuclei (%),[4],10% and 9%
same,Population Tubulin-Different-Phenotype (%),[4],8% and 6%
same,Total Cell Count,[4],320 and 149
same,Population Apoptotic (%),[5],86% and 76%
same,Population Fragmented Nuclei (%),[5],17%
same,Population Healthy Nuclei (%),[5],73% and 75%
same,Population Hoechst High Intensity Objects (%),[5],2% and 3%
same,Population Membrane Permeable-Phenotype (%),[5],3% and 5%
same,Population Mitochondria Different-Phenotype (%),[5],3%
same,Population Mitotic Cells (%),[5],13% and 23%
same,Population Normal (%),[5],97% and 96%
same,Population Pyknosed Nuclei (%),[5],9% and 6%
same,Population Tubulin-Different-Phenotype (%),[5],3% and 4%
same,Total Cell Count,[5],398 and 209
same,Population Apoptotic (%),[6],86% and 89%
same,Population Fragmented Nuclei (%),[6],24% and 15%
same,Population Healthy Nuclei (%),[6],65% and 74%
same,Population Hoechst High Intensity Objects (%),[6],2% and 4%
same,Population Membrane Permeable-Phenotype (%),[6],11% and 9%
same,Population Mitochondria Different-Phenotype (%),[6],8%
same,Population Mitotic Cells (%),[6],13% and 10%
same,Population Normal (%),[6],97% and 95%
same,Population Pyknosed Nuclei (%),[6],9%
same,Population Tubulin-Different-Phenotype (%),[6],7% and 6%
same,Total Cell Count,[6],453 and 203
